Results as given in article PMC4839537 (Biochemical pharmacology, 2016).
Numbered stars: 1 amine (or outer) side, 2 acyl side, 3 side chain; on linkers, the order of the positions; unused ones are H or OH. Bridge positions count the residues as written; N and C are the ends. Square brackets hold non-standard residues; d marks the D form. Peptide text beside a SMILES is read from it. * marks the point of attachment. Leu(3R-OH,Nα-propionyl) = CCC(=O)N[C@H](C(=O)*)[C@H](O)C(C)C; X2 = CC(=O)NC(C(=O)OC(C(C)C)C(N[*:1])C(=O)[*:2])C(O)C(C)C; X1 = CC(C)[C@@H](O[*:3])[C@H](N[*:1])C(=O)[*:2]; NMeT = CN[CH](C(=O)O)[CH](C)O; dPhLac = O=C(O)[C@H](O)Cc1ccccc1; PhLac = O=C(O)[CH](O)Cc1ccccc1; NMeA = CN[CH](C)C(=O)O; NMeDha = C=C(NC)C(=O)O

Experiments:
M3 muscarinic receptor = M3 muscarinic receptor (Homo sapiens, UniProt P20309); assay type: cell-based
Sequence of M3 muscarinic receptor (P20309 whole entry): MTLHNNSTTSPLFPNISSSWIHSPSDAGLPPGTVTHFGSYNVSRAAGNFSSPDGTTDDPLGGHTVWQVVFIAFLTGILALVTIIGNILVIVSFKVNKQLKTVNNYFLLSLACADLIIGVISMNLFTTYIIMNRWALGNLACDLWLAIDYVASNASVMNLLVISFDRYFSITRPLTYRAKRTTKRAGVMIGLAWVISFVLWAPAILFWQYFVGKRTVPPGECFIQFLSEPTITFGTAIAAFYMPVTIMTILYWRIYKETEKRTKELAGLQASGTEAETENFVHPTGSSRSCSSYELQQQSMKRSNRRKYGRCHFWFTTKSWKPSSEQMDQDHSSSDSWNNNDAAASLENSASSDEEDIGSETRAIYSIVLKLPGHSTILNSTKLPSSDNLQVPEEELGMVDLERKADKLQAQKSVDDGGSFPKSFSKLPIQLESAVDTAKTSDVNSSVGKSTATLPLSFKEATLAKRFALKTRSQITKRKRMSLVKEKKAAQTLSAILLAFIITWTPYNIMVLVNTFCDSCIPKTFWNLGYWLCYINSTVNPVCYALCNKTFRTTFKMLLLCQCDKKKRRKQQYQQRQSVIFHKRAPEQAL

P2Y1R = P2Y1R (Homo sapiens, UniProt P47900); assay type: cell-based
Sequence of P2Y1R (P47900 whole entry): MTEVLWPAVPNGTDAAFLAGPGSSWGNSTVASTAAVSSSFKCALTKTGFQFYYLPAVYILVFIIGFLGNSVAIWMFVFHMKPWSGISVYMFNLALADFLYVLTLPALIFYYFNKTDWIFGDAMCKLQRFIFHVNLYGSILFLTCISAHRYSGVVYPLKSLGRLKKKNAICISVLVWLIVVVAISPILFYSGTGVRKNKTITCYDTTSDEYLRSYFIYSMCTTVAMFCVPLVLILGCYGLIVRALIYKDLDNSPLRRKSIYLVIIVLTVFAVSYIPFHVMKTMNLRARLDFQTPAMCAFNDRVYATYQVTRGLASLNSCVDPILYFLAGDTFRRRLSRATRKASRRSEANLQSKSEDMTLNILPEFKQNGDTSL

Gβγ = conditions: 10 μM, 5 min pretreatment; compared with PTX 50 ng/ml for 6 h; cited from earlier work
Gαq [1] = conditions: cited from earlier work
Gα15 = conditions: cited from earlier work
Gαq [2] = conditions: 10 μM, 5 min pretreatment; cited from earlier work
P2Y1R (Gq-coupled) = P2Y1R (Gq-coupled) (Homo sapiens, UniProt P47900); assay type: cell-based
Sequence of P2Y1R (Gq-coupled) (P47900 whole entry): as above

recombinant human A2AAR = recombinant human A2AAR (Homo sapiens, UniProt P29274); test: CGS21680-induced cAMP accumulation in CHO cells expressing the A2AAR; assay type: cell-based; conditions: data not shown
Sequence of recombinant human A2AAR (P29274 whole entry): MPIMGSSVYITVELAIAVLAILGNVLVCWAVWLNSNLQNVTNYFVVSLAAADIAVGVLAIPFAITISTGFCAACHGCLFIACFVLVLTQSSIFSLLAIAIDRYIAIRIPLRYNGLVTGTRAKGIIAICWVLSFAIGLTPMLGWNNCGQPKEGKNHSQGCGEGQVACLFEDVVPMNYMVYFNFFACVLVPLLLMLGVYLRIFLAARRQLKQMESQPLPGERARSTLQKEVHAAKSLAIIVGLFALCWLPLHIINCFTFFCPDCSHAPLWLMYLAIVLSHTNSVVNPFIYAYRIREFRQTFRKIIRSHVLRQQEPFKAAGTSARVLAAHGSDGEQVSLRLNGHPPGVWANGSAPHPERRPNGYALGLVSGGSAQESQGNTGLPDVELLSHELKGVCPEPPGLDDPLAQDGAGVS
Summary of the method: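 CHO cells stably expressing human A2AAR were grown in DMEM with 10% FBS, penicillin/streptomycin and glutamine, then plated in 96-well plates overnight. Cells were pretreated with test compound (300 nM) for 30 min or with pertussis toxin (200 ng/ml) overnight. Agonist was then added with rolipram (10 μM). Supernatant was removed, cells were lysed in 0.3% Tween-20, and cAMP was measured by AlphaScreen.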

[3] = cited from earlier work
Gα16 = conditions: 1 μM; cited from earlier work
M2 muscarinic receptor = M2 muscarinic receptor (Homo sapiens, UniProt P08172); assay type: cell-based
Sequence of M2 muscarinic receptor (P08172 whole entry): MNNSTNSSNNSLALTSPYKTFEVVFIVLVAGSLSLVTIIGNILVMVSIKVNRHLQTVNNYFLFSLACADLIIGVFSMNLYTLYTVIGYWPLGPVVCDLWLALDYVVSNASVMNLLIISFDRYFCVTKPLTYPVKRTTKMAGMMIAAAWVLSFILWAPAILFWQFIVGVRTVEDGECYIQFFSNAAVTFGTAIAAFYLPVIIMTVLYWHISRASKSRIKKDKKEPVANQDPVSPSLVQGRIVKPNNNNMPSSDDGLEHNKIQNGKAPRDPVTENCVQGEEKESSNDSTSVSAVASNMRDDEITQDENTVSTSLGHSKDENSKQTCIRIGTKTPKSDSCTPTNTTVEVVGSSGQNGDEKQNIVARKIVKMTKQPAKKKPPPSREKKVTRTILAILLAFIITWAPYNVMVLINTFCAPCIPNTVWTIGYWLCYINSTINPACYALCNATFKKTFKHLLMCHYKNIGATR

[4] = test system: Gαq-coupled T1R1/T1R3 heterodimeric taste receptor; conditions: MIN6 cells; cited from earlier work
[5] = target: M2 muscarinic receptor (Gi-coupled) (Homo sapiens, UniProt P08172); assay type: cell-based
Sequence of M2 muscarinic receptor (Gi-coupled) (P08172 whole entry): as above

[6] = target: recombinant human A2BAR (Gαs) (Homo sapiens, UniProt P29275); assay type: cell-based
Sequence of recombinant human A2BAR (Gαs) (P29275 whole entry): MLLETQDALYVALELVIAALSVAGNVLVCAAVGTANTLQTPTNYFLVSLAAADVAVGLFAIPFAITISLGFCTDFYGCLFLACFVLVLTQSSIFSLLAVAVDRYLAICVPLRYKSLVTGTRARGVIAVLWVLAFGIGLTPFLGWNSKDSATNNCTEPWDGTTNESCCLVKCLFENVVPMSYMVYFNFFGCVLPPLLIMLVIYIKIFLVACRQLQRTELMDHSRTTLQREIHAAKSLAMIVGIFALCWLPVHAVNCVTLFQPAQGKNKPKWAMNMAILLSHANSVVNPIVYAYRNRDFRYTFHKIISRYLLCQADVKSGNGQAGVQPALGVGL

Gαi subunits = conditions: cited from earlier work
ERK1/2 activation = ERK1/2 activation mediated through various GPCRs; assay type: cell-based
Summary of the method: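 CHO (A1AR, M2, M3) or 1321N1 (P2Y1R) cells were seeded at 30,000 cells/100 μl and serum-starved overnight after attachment. Pretreatment was test compound or GO6983 (10 μM) for 30 min, or pertussis toxin (200 ng/ml) overnight. Agonists in Hank's buffered salt solution were applied for 5 min. Cells were lysed and p-ERK1/2 (Thr202/Tyr204) was read by AlphaScreen SureFire.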

A1AR = A1AR (Homo sapiens, UniProt P30542); assay type: cell-based
Sequence of A1AR (P30542 whole entry): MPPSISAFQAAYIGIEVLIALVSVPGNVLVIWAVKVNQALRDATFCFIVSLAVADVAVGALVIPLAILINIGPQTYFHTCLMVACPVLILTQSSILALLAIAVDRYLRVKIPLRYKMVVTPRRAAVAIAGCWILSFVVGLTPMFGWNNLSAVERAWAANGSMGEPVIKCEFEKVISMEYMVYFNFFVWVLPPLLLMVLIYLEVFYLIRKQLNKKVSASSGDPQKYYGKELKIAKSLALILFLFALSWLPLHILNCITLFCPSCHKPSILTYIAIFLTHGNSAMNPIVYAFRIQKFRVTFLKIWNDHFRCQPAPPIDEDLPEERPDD

Gαq-coupled P2Y1R = Gαq-coupled P2Y1R (Homo sapiens, UniProt P47900); test: Akt1/2/3 phosphorylation in 1321N1 cells expressing the P2Y1R; assay type: cell-based; conditions: UBO-QIC 100 nM
Sequence of Gαq-coupled P2Y1R (P47900 whole entry): as the sequence (P47900 whole entry) above
Summary of the method: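 1321N1 astrocytoma cells expressing human P2Y1R were seeded at 30,000 cells/100 μl in complete medium. After attachment they were serum-starved overnight, pretreated with test compound (100 nM) for 30 min, then given agonist in Hank's buffered salt solution for 20 min. Lysed cells were assayed for p-Akt1/2/3 (Ser473) by AlphaScreen SureFire. Mean ± SEM of 3 independent experiments in duplicate.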

endogenous human P2Y1R = endogenous human P2Y1R (Homo sapiens, UniProt P47900); assay type: cell-based
Sequence of endogenous human P2Y1R (P47900 whole entry): as above

endogenous A1AR = endogenous A1AR (Mesocricetus auratus, UniProt A0A1U8BVR4); assay type: cell-based, Syrian hamster
Sequence of endogenous A1AR (A0A1U8BVR4 1-326): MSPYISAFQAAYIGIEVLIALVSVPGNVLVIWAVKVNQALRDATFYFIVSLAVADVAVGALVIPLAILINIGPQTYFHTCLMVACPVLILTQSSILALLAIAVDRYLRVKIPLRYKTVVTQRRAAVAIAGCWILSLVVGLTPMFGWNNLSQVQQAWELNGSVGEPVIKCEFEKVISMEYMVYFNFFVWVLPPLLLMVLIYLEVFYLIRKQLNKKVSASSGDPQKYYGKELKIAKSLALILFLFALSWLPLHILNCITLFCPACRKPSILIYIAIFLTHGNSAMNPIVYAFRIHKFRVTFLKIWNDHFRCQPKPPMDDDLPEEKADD

[7] = target: recombinant human M3 muscarinic receptor (Gαq) (Homo sapiens, UniProt P20309); assay type: cell-based
Sequence of recombinant human M3 muscarinic receptor (Gαq) (P20309 whole entry): as the sequence (P20309 whole entry) above

platelet aggregation = conditions: cited from earlier work
human A1AR (Gi-coupled) = human A1AR (Gi-coupled) (Homo sapiens, UniProt P30542); assay type: cell-based
Sequence of human A1AR (Gi-coupled) (P30542 whole entry): as the sequence (P30542 whole entry) above

Gi-coupled P2Y12R = Gi-coupled P2Y12R (Homo sapiens, UniProt Q9H244); assay type: cell-based
Sequence of Gi-coupled P2Y12R (Q9H244 whole entry): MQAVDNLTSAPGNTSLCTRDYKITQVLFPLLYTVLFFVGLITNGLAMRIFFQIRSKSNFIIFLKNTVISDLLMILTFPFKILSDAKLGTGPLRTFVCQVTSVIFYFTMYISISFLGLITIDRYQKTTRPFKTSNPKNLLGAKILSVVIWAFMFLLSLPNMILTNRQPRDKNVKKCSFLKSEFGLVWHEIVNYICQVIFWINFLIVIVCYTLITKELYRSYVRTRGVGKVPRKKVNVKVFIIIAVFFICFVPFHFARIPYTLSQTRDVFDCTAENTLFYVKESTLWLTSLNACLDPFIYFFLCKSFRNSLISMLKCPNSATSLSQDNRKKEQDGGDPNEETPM

P2Y12R (Gi-coupled) = P2Y12R (Gi-coupled) (Homo sapiens, UniProt Q9H244); assay type: cell-based
Sequence of P2Y12R (Gi-coupled) (Q9H244 whole entry): as above

Gi-coupled A1AR = Gi-coupled A1AR (Homo sapiens, UniProt P30542); assay type: cell-based
Sequence of Gi-coupled A1AR (P30542 whole entry): as the sequence (P30542 whole entry) above

Q: With `COc1ccc2c(c1)c(C1=C(c3c[nH]c4ccccc34)C(=O)NC1=O)cn2CCCN(C)C` [GO6983, 3-[1-[3-(dimethylamino)propyl]-5-methoxy-1H-indol-3-yl]-4-(1H-indol-3-yl)-1H-pyrrole-2,5-dione] as the molecule, how does the “Effect on ERK1/2 phosphorylation” value (M3 muscarinic receptor) read?
A: Its value is “completely blocked”.

Q: And the “Effect on ERK1/2 phosphorylation” value (P2Y1R)?
A: The value was “completely blocked”.

Q: For `C=C1C(=O)NC(C)C(=O)N(C)C(C)C(=O)NC(C(OC(=O)C(NC(C)=O)C(O)C(C)C)C(C)C)C(=O)N(C)C(C(C)OC)C(=O)OC(C)C(NC(C)=O)C(=O)OC(Cc2ccccc2)C(=O)N1C` (stereo not drawn) [YM-254890] (Ac-T[PhLac][NMeDha]A[NMeA][X2][NMeT](Me); ester 1-C; configuration not given here), which “Inhibition of fMLP-induced Ca2+ mobilization” value (Gβγ) is on record?
A: Its value is “to a lesser extent than pertussis toxin”.

Q: And the “Effect on release of GDP from Gαq” value (Gαq [1])?
A: Its value is “inhibits the release of GDP from Gαq”.

Q: And the “Effect on Gα15-mediated Ca2+ release” value (Gα15)?
A: Its value is “only a small effect”.

Q: What about the “Inhibition of UTP-mediated Ca2+ release” value (Gαq [2]) of the same molecule?
A: Its value is “much larger inhibition”.

Q: Which “Effect on agonist effects (calcium)” value (P2Y1R (Gq-coupled)) does the source give for `C=C1C(=O)N[C@@H](C)C(=O)N(C)[C@@H](C)C(=O)N[C@@H]([C@H](OC(=O)[C@@H](NC(=O)CC)[C@H](O)C(C)C)C(C)C)C(=O)N(C)[C@@H]([C@@H](C)OC)C(=O)O[C@H](C(C)C)[C@H](NC(C)=O)C(=O)O[C@H](Cc2ccccc2)C(=O)N1C` [UBO-QIC, L-threonine, (3R)-N-acetyl-3-hydroxy-L-leucyl-(αR)-α-hydroxybenzenepropanoyl-2,3-didehydro-N-methylalanyl-L-alanyl-N-methyl-L-alanyl-(3R)-3-[[(2S,3R)-3-hydroxy-4-methyl-1-oxo-2-[(1-oxopropyl)amino]pentyl]oxy]-L-leucyl-N,O-dimethyl-, (7→1)-lactone] (Ac-[X1][dPhLac][NMeDha]A[NMeA][X1](Leu(3R-OH,Nα-propionyl))[NMeT](Me); ester 1-C) here?
A: The value was “completely blocked”.

Q: And the “Effect on calcium responses” value (P2Y1R (Gq-coupled))?
A: Its value is “completely blocked”.

Q: And the “Effect on CGS21680-induced cAMP accumulation” value (recombinant human A2AAR)?
A: The value was “did not affect”.

Q: And the “Block of the maximal agonist effect in ERK1/2 phosphorylation” value (“Block of the maximal agonist effect” for short) (P2Y1R)?
A: The value was at most 30%.

Q: And the “Effect on blood pressure” value [3]?
A: The value was “decrease blood pressure”.

Q: And the “Effect on Gα16” value (Gα16)?
A: Its value is “could inhibit Gα16”.

Q: And the “Block of the maximal agonist effect” value (M2 muscarinic receptor)?
A: Its value is at most 30%.

Q: What about the “Effect on ERK1/2 stimulation” value [4] of the same molecule?
A: The value was “only partially reduced”.

Q: What about the “Effect on agonist effects (calcium)” value [5] of the same molecule?
A: The value was “completely blocked”.

Q: And the “Effect on calcium responses” value [5]?
A: Its value is “completely blocked”.

Q: What about the “Effect of inhibitor on NECA-induced cAMP accumulation” value [6] of the same molecule?
A: Its value is “did not show any effect”.

Q: What about the “Effect on phosphorylation of protein kinase B (Akt)” value (Gαi subunits) of the same molecule?
A: The value was “no effect”.

Q: And the “Effect on ERK1/2 activation” value (ERK1/2 activation; UBO-QIC 10 nM, initial experiment)?
A: The value was “little if any effect”.

Q: What about the “Effect on agonist concentration-response curves, ERK1/2” value (ERK1/2 activation; in all cases (P2Y1, A1AR, M2, M3)) of the same molecule?
A: The value was “somewhat non-parallel right shift”.

Q: And the “Block of the maximal agonist effect” value (A1AR)?
A: The value was at most 30%.

Q: And the “Effect on 2MeSADP-induced Akt1/2/3 phosphorylation” value (Gαq-coupled P2Y1R)?
A: The value was “completely inhibited”.

Q: And the “Effect on MRS2365-mediated calcium transients” value (endogenous human P2Y1R)?
A: Its value is “antagonizes”.

Q: What about the “Effect on CPA-induced intracellular calcium mobilization” value (endogenous A1AR) of the same molecule?
A: Its value is “completely blocked”.

Q: What about the “Effect of inhibitor on carbachol-induced Ca2+ transients” value [7] of the same molecule?
A: Its value is “completely blocked”.

Q: What about the “Effect on platelet aggregation” value (platelet aggregation) of the same molecule?
A: The value was “inhibit platelet aggregation”.

Q: What about the “Effect on agonist effects (calcium)” value (human A1AR (Gi-coupled)) of the same molecule?
A: Its value is “completely blocked”.

Q: What about the “Effect on calcium responses” value (human A1AR (Gi-coupled)) of the same molecule?
A: Its value is “completely blocked”.

Q: What about the “Effect on Akt1/2/3 activity” value (Gi-coupled P2Y12R) of the same molecule?
A: Its value is “no effect”.

Q: What about the “Effect on the maximum effect of 2MeSADP-stimulated Akt activity” value (Gi-coupled P2Y12R) of the same molecule?
A: The value was “modest but significant inhibition”.

Q: And the “Effect on agonist effects (calcium)” value (P2Y12R (Gi-coupled))?
A: Its value is “completely blocked”.

Q: What about the “Effect on calcium responses” value (P2Y12R (Gi-coupled)) of the same molecule?
A: The value was “completely blocked”.

Q: What about the “Effect on Akt1/2/3 activity” value (Gi-coupled A1AR) of the same molecule?
A: The value was “no effect”.
